Test results published in ChEMBL document CHEMBL2390875, “Synthesis and pharmacological investigation of new N-hydroxyalkyl-2-aminophenothiazines exhibiting marked MDR inhibitory effect” (Bioorg Med Chem, 2013).
Active and inactive are the calls of the source. The rule behind the calls is not given here.

Tested on: Hepatocyte
Experiment: Cytotoxicity against Wistar rat primary hepatocytes assessed as change in cell viability at 10 uM after 3 hrs by MTT assay
Format: cell-based
Outline: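 Primary hepatocytes from male Wistar rats (200-250 g), cultured as a monolayer, exposed 3 h to compound or vehicle (control), washed, then incubated with 1 mg/mL MTT for 2 h. Cells lysed in DMSO and absorbance read at 570 nm. Viability expressed as % of control.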

Compound	Activity
COc1ccc(-n2nnc(CCC(O)CN3c4ccccc4Sc4ccc(NCCN5CCOCC5)cc43)n2)cc1 (stereo not drawn)	Non-toxic
COc1ccc(-n2nnc(CCC(O)CN3c4ccccc4[S+]([O-])c4ccc(N5CCOCC5)cc43)n2)cc1 (stereo not drawn)	Non-toxic
COc1ccc(-n2nnc(CCC(O)CN3c4ccccc4S(=O)(=O)c4ccc(N5CCOCC5)cc43)n2)cc1 (stereo not drawn)	Non-toxic
CCN(CC)c1ccc2c(c1)N(CC(O)CCc1nnn(-c3ccc(OC)cc3)n1)c1ccccc1S2 (racemic)	Non-toxic
COc1ccc(-n2nnc(CCC(O)CN3c4ccccc4Sc4ccc(N5CCOCC5)cc43)n2)cc1 (racemic) [listing 1 of 2 here]	Non-toxic

Tested on: Hepatocyte
Experiment: Inhibition of p-gp in Wistar rat primary hepatocytes assessed as inhibition of rhodamine 123 efflux at 10 uM after 3 hrs
Format: cell-based
Outline: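 Collagenase-perfused male Wistar rat hepatocytes plated on collagen and cultured 4 days in supplemented Williams Medium E. Cells preloaded 30 min with 5 µM RH123, then exposed 3 h to compound or 0.1% DMSO vehicle. Cells washed with ice-cold HBSS and lysed in 0.5% Triton X100. Intracellular RH123 read by fluorescence at 519/538 nm. Mean ± SD from three isolations, four wells per condition, Student's t-test.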

Compound	inhibition
COc1ccc(-n2nnc(CCC(O)CN3c4ccccc4[S+]([O-])c4ccc(N5CCOCC5)cc43)n2)cc1 (stereo not drawn)	Active
COc1ccc(-n2nnc(CCC(O)CN3c4ccccc4S(=O)(=O)c4ccc(N5CCOCC5)cc43)n2)cc1 (stereo not drawn)	Active
COc1ccc(-n2nnc(/C=C\C=C\N3c4ccccc4Sc4ccc(Cl)cc43)n2)cc1	Active
COc1ccc(-n2nnc(CCC(O)CN3c4ccccc4Sc4ccc(C(F)(F)F)cc43)n2)cc1 (stereo not drawn)	Active
COc1ccc(-n2nnc(CCC(O)CN3c4ccccc4Sc4ccc(NC(C)=O)cc43)n2)cc1 (stereo not drawn)	Active
COc1ccc(-n2nnc(CCC(O)CN3c4ccccc4Sc4ccccc43)n2)cc1 (stereo not drawn)	Active
CCN(CC)c1ccc2c(c1)N(CC(O)CCc1nnn(-c3ccc(OC)cc3)n1)c1ccccc1S2 (racemic)	Active
COc1ccc(-n2nnc(CCC(O)CN3c4ccccc4Sc4ccc(N5CCN(C)CC5)cc43)n2)cc1 (racemic)	Active
COc1ccc(-n2nnc(CCC(O)CN3c4ccccc4Sc4ccc(N5CCOCC5)cc43)n2)cc1 (racemic) [listing 2 of 2 here]	Active
COc1ccc(-n2nnc(CCC(O)CN3c4ccccc4Sc4ccc(N5CCN(C)CC5)cc43)n2)cc1 (single isomer, unassigned; (+))	Active
COc1ccc(-n2nnc(CCC(O)CN3c4ccccc4Sc4ccc(N5CCN(C)CC5)cc43)n2)cc1 (single isomer, unassigned; (-))	Active
COc1ccc(-n2nnc(CCC(O)CN3c4ccccc4Sc4ccc(N5CCOCC5)cc43)n2)cc1 (single isomer, unassigned; (-))	Active
COc1ccc(-n2nnc(CCC(O)CN3c4ccccc4Sc4ccc(N5CCOCC5)cc43)n2)cc1 (stereo in doubt; (+)-3h)	Active
